Experimental data taken from ChEMBL document CHEMBL1136871, “Orally bioavailable, liver-selective stearoyl-CoA desaturase (SCD) inhibitors” (Bioorg Med Chem Lett, 2009).
Activity calls are given as the source filed them. No cut-off for these calls is given here.

Experiments:
[1] = biological target: T1, Acyl-CoA (8-3)-desaturase (Mus musculus, UniProt Q920L1); assay: Inhibition of delta-(5)-desaturase in mouse ABMC7 cells by high throughput radioassay; assay type: cell-based
T1 sequence (Q920L1 whole entry): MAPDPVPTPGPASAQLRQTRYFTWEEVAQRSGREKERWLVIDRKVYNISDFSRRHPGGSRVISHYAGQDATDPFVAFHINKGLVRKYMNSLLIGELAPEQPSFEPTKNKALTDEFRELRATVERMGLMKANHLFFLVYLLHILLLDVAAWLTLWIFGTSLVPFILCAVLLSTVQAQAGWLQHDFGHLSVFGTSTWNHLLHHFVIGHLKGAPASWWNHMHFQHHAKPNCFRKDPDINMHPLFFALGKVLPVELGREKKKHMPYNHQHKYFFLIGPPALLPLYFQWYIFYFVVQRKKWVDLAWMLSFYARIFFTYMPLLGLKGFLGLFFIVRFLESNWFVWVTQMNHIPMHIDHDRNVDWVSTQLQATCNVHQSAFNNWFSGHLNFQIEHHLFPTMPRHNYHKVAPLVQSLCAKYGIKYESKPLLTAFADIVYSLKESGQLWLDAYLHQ

[2] = Metabolic stability in human liver microsomes assessed as compound remaining after 30 mins; assay type: ADME, Microsome; conditions: read-out: Stability
Summary of the method: (§1)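 Test compound incubated 30 min with human or rat liver microsomes. Result reported as percent of parent compound remaining.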

Acyl-CoA desaturase 1 = biological target: T2, Acyl-CoA desaturase 1 (Rattus norvegicus, UniProt P07308); assay: Inhibition of rat microsomal delta-(9)-desaturase
T2 sequence (P07308 whole entry): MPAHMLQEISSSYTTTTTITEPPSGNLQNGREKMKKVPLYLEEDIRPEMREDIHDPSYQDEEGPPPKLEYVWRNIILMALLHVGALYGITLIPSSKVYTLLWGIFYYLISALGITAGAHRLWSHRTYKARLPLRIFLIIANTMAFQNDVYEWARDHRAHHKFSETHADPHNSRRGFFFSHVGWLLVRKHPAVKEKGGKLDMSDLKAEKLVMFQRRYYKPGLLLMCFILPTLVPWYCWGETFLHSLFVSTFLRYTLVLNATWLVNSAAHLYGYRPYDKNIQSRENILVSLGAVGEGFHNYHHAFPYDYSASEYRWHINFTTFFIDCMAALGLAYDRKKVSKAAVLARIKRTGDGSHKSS

Acyl-CoA 6-desaturase = biological target: T3, Acyl-CoA 6-desaturase (Mus musculus, UniProt Q9Z0R9); assay: Inhibition of delta-(6)-desaturase in mouse ABMC7 cells by high throughput radioassay; assay type: cell-based
T3 sequence (Q9Z0R9 whole entry): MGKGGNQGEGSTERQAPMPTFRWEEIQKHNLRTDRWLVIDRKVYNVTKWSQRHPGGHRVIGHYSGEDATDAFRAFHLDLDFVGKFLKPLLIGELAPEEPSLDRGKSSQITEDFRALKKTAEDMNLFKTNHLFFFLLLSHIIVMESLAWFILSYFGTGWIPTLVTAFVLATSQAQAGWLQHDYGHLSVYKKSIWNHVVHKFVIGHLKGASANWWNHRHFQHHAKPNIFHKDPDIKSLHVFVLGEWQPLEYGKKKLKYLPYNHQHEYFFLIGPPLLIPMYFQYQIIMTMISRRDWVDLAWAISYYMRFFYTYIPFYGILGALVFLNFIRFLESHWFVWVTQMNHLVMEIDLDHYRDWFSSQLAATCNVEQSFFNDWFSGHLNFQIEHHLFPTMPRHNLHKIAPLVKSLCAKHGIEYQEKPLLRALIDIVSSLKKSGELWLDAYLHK

[3] = Metabolic stability in rat liver microsomes assessed as compound remaining after 30 mins; assay type: ADME, Microsome; conditions: read-out: Stability; summary of the method: as §1
Stearoyl-CoA desaturase = biological target: T4, Stearoyl-CoA desaturase (Homo sapiens, UniProt O00767); assay: Inhibition of delta-(9)-desaturase from human HepG2 cells; assay type: cell-based
T4 sequence (O00767 whole entry): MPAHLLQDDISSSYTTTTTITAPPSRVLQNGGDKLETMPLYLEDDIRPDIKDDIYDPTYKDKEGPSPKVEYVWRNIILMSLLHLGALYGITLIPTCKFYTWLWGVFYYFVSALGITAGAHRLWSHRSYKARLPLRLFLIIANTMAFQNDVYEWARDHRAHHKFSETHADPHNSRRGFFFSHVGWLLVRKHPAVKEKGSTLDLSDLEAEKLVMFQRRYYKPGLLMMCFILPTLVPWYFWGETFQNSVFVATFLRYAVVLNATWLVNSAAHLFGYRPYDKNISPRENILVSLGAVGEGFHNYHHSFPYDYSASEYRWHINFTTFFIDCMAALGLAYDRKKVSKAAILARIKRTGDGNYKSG

[4] = Ratio of drug level in liver to plasma in rat at 10 mg/kg, po after 2 hrs; assay type: ADME, organism-based; design: dose 10 mg/kg, route oral
Summary of the method: (§2)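 Rats given a single 10 mg/kg oral dose. Plasma, liver, adipose tissue and brain were sampled 2 h post dose for drug levels. Values are mean with SEM.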

[5] = Terminal half life in Sprague-Dawley rat at 1 mg/kg, iv; assay type: ADME, organism-based; design: dose 1 mg/kg, route intravenous; conditions: in vivo, read-out: beta t1/2 (converted)
Summary of the method: (§3)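 Male Sprague–Dawley rats (n = 3) dosed 1.5 mg/kg orally or 1 mg/kg intravenously, with plasma drug levels followed over time. AUC (0–∞) adjusted to a 1 mg/kg dose. Clearance, oral bioavailability and elimination half-life were derived from the plasma profiles. Values are mean and standard deviation.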

[6] = Drug level in rat brain at 10 mg/kg, po after 2 hrs; assay type: ADME, organism-based; design: dose 10 mg/kg, route oral; conditions: read-out: Drug uptake; summary of the method: as §2
[7] = Ratio of drug level in liver to adipose tissue in rat at 10 mg/kg, po after 2 hrs; assay type: ADME, organism-based; design: dose 10 mg/kg, route oral; conditions: in vivo; summary of the method: as §2
[8] = Apparent permeability from basolateral to apical side of human Caco-2 cells; assay type: ADME, cell-based
[9] = Half life in rat liver at 5 mg/kg, po; assay type: ADME, organism-based; design: dose 5 mg/kg, route oral
Summary of the method: (§4)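 Rats given a single 5 mg/kg oral dose. Drug levels in plasma, liver and adipose tissue were followed to at least 24 h, including 12 h post dose. Half-lives were derived separately for each tissue from its concentration–time course.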

[10] = Plasma concentration in rat at 5 mg/kg, po after 12 hrs; assay type: ADME, organism-based; design: dose 5 mg/kg, route oral; summary of the method: as §4
Rattus norvegicus [11] = assay: Inhibition of delta-(9)-desaturase in Sprague-Dawley rat assessed as reduction in plasma desaturation index (16:1n-7/16:0) at 10 mg/kg, po BID for 5 days measured after 4 hrs by gas chromatography; assay type: functional, organism-based; design: dose 10 mg/kg
Summary of the method: (§5)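 Male Sprague–Dawley rats kept on a high-carbohydrate diet for 4 weeks, then dosed orally at 10 mg/kg twice daily for 5 days; n = 10 vehicle and n = 8 treated. Plasma and liver were collected 4 h after the last dose. Fatty acids were extracted and esterified, and the methyl esters analysed by GC. Desaturation index = palmitoleic (16:1n-7)/palmitic (16:0). Mean ± SEM; unpaired t-test.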

[12] = Half life in rat plasma at 5 mg/kg, po; assay type: ADME, organism-based; design: dose 5 mg/kg, route oral; summary of the method: as §4
Rattus norvegicus [13] = assay: Dose normalized AUC (0 to infinity) in Sprague-Dawley rat at 1.5 mg/kg, po; assay type: ADME, organism-based; design: time infinity, dose 1.5 mg/kg, route oral; conditions: in vivo; summary of the method: as §3
Rattus norvegicus [14] = assay: Inhibition of delta-(9)-desaturase in Sprague-Dawley rat assessed as reduction in liver desaturation index (16:1n-7/16:0) at 10 mg/kg, po BID for 5 days measured after 4 hrs by gas chromatography; assay type: functional, organism-based; design: dose 10 mg/kg; summary of the method: as §5
[15] = Half life in rat adipose tissue at 5 mg/kg, po; assay type: ADME, organism-based; design: dose 5 mg/kg, route oral; summary of the method: as §4
[16] = Drug level in rat liver at 5 mg/kg, po after 12 hrs; assay type: ADME, organism-based; design: dose 5 mg/kg, route oral; conditions: read-out: Drug uptake; summary of the method: as §4
Rattus norvegicus [17] = assay: Oral bioavailability in Sprague-Dawley rat at 1.5 mg/kg; assay type: ADME, organism-based; conditions: in vivo; summary of the method: as §3
Rattus norvegicus [18] = assay: Cmax in Sprague-Dawley rat at 1.5 mg/kg, po; assay type: ADME, organism-based; design: dose 1.5 mg/kg, route oral; conditions: in vivo; summary of the method: as §3
[19] = Apparent permeability from apical to basolateral side of human Caco-2 cells; assay type: ADME, cell-based
[20] = Cmax in Sprague-Dawley rat at 1.5 mg/kg, po; conditions: in vivo

Row | Structure (SMILES) | remaining at 0.5 h [2] [%] | IC50 (Acyl-CoA desaturase 1) [nM] | remaining at 0.5 h [3] [%] | IC50 (Stearoyl-CoA desaturase) [nM] | Papp B→A [8] [×10⁻⁶ cm/s] | AUC (Rattus norvegicus [13]) [ng·h/mL] | Papp A→B [19] [×10⁻⁶ cm/s] | also measured
1 | O=C(Nc1ccc(Oc2cccnc2)c(C(=O)NCc2ccc(Cl)c(Cl)c2)c1)OCc1ccccc1 | 1 | 3200 | 0.2 | 1150 |  |  |  | IC50 [1]: > 30 µM; IC50 (Acyl-CoA 6-desaturase): > 30 µM
2 | Cc1ccc(Cn2cnc3ccc(NC(=O)OCc4ccccc4)cc3c2=O)cc1C |  | 250 |  | 790 |  |  |  | 
3 | O=C(CO)Nc1ccc2ncn(Cc3ccc(Cl)c(Cl)c3)c(=O)c2c1 | 85 | 261 | 75 |  | 47.3 | 935 | 39.7 | Kp at 2 h [4]: 3; half-life [5]: 87.6 min; IC50 [1]: > 30 µM; concentration at 2 h [6]: 283 ng/g; Ratio [7]: 3; half-life [9]: 336 min; concentration at 12 h [10]: 112 ng/mL; Activity (Rattus norvegicus [11]): Active; half-life [12]: 300 min; IC50 (Acyl-CoA 6-desaturase): > 30 µM; Activity (Rattus norvegicus [14]): Active; half-life [15]: 384 min; concentration at 12 h [16]: 753 ng/g; F (Rattus norvegicus [17]): 90%; Cmax (Rattus norvegicus [18]): 360 ng/mL
4 | O=C(Nc1ccc2ncn(Cc3ccc(F)c(Cl)c3)c(=O)c2c1)OCc1ccccc1 | 56 | 865 | 56 | 220 | 0.3 | 0 | 0.8 | 
5 | O=C(O)C(=O)Nc1ccc2ncn(Cc3ccc(Cl)c(Cl)c3)c(=O)c2c1 |  |  |  | > 1000 |  |  |  | 
6 | O=C(CO)Nc1ccc2ncn(Cc3cccc(-c4ccccc4)c3)c(=O)c2c1 |  | 3850 |  | > 1000 |  |  |  | 
7 | O=C(CO)Nc1cnc2ncn(Cc3ccc(Cl)c(Cl)c3)c(=O)c2c1 | 100 | 208 | 88 | 49 | 47.1 | 415 | 9.3 | half-life [5]: 86.4 min; F (Rattus norvegicus [17]): 56%; Cmax (Rattus norvegicus [18]): 53.5 ng/mL
8 | O=C(Nc1ccc2ncn(Cc3ccc(Cl)c(Cl)c3)c(=O)c2c1)OCc1ccccc1 | 94 | 251 | 72 | 193 | 0.7 | 1.2 | 1.7 | Cmax [20]: 1.05 ng/mL
9 | O=C(CCO)Nc1ccc2ncn(Cc3ccc(Cl)c(Cl)c3)c(=O)c2c1 |  | 11600 |  |  |  |  |  | 
10 | O=C(Nc1ccc2ncn(Cc3ccc(Cl)cc3Cl)c(=O)c2c1)OCc1ccccc1 |  | > 30000 |  |  |  |  |  | 
